Screens as filed in PubChem.
The list is not random: actives were taken first. Their share in the collection is about 2.9%.
PGC1a acetyl inh: modulators of PGC1a acetylation; 350,000 compounds, 0.17% hits; U2OS PGC1a acetylation, AlphaScreen anti-acetyl-lysine; with virally co-expressed GCN5 acetyltransferase; inhibition, % at 15.6 µM;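 active = every replicate shows inhibition of at least 40%; inconclusive = mean inhibition at least 40% but some replicate below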;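 note: 0% = neutral control wells and 100% = positive control wells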
S100A4 MyoIIA: inhibitors of human S100A4 binding to myosin IIA peptide; S100A4/TAMRA-MyoIIA peptide fluorescence polarization; inhibition, % at 10.7 µM; 360,000 compounds, 0.14% hits; AID 652163;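 active = mean inhibition of at least 70% across replicates, with every replicate also reaching that level; inconclusive = mean inhibition reaches 70% but some replicates fall short; inactive = mean inhibition below 70%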
Target sequence (P26447 whole entry, looked up): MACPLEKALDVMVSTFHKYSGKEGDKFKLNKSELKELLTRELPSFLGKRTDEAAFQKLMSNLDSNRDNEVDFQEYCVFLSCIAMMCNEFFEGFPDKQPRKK
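Material: S100A4 monomer protein / Buffer or medium: 50 mM HEPES pH 7.2, 10 mM CaCl2, 100 mM KCl / Times: 5 min incubation before reading / Benchmarks: neutral control DMSO, positive control TFP / Reagent: labelled myosin peptide probe, 5 nM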
C2C12 statin: protects C2C12 myotubes from simvastatin toxicity; ATP luminescence, 48 h; scaled: DMSO 0, geranylgeraniol control 100; rescue of ATP level, % at 7.49 µM; 330,000 compounds, 0.78% hits; AID 602340;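 active = mean ATP rescue above about 67%, or every replicate alone reaching that limit, limit read from the data, passing the limit was not always enough; inconclusive = no clear call, values can overlap the other calls; inactive = mean under the limit and some replicate under it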;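 note: myotubes were challenged with 10 µM simvastatin during compound exposure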
SIRT5 block: inhibitors of human sirtuin-5 desuccinylase; Q9NXA8; Purified SirT5, succinyl-peptide AMC, trypsin-coupled fluorescence; inhibition, % at 15 µM; 330,000 compounds, 1.1% hits; AID 652115; in the data active = inhibition above about 15%; inconclusive = no clear call, values can overlap the other calls
Target sequence (Q9NXA8 whole entry, looked up): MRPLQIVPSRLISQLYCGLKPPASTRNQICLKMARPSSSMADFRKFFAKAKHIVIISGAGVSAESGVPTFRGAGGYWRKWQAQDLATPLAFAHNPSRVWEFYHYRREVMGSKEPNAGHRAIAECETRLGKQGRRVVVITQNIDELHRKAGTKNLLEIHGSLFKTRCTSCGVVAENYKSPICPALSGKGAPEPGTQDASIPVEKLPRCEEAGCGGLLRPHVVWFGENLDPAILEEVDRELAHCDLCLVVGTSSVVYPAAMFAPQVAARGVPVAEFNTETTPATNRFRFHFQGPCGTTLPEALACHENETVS
DENV2 CPE: inhibitors of DENV2 cytopathic effect. DENV2-infected cells, cytopathic effect rescue, plate reader. CPE inhibition, % at 9.99 µM. 350,000 compounds, 1.7% hits. AID 651640; in the data active = CPE inhibition above about 20%, passing the limit was not always enough; inconclusive = no clear call, values can overlap the other calls; tested in BHK-21 cells;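 note: 0% = median of neutral control wells and 100% = median of positive control wells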
* hit, by the source's call; ? = inconclusive; nt = no result given.

SMILES	PGC1a acetyl inh	S100A4 MyoIIA	C2C12 statin	SIRT5 block	DENV2 CPE
O=C(OCC(=O)c1c[nH]c2ccccc12)c1cccc([N+](=O)[O-])c1	4.1	-3.7	25.5	-3.5	80.1*
COc1ccc(S(=O)(=O)N(C)C[C@@H]2Oc3cc(C#CC4CC4)ccc3S(=O)(=O)N([C@@H](C)CO)C[C@H]2C)cc1	-46.4	-6.3	-40.6	12.9	-3.3
N#C[C@H]1[C@H](c2ccccc2C2=CCCCC2)[C@@H](CO)N1C(=O)NC1CCCCC1	15.9	-3.9	nt	-0.1	-8.0
C[C@@H]1CN([C@@H](C)CO)C(=O)Cc2cc(NC(=O)Cc3cn(C)c4ccccc34)ccc2O[C@@H]1CN(C)Cc1ccccc1	nt	6.7	25.1	5.3	-4.1
O=C(c1ccncc1)N1CC2(C1)[C@@H](c1ccccc1)[C@@H](CO)N2CC1CCCC1	1.3	7.0	nt	18.0*	-6.2
C[C@@H]1CN([C@H](C)CO)C(=O)c2cc(NS(C)(=O)=O)ccc2O[C@@H](C)CCCCO[C@@H]1CN(C)S(=O)(=O)c1ccc(Cl)cc1	2.6	14.9	51.1	0.2	0.7
C[C@@H]1CN([C@H](C)CO)C(=O)c2cc(C3=CCCCC3)cnc2O[C@@H]1CN(C)C(=O)C1CCOCC1	6.0	-2.2	28.2	-15.8	-5.7
C[C@H]1CCCCO[C@H](CN(C)C(=O)Cc2ccccc2)[C@@H](C)CN([C@@H](C)CO)C(=O)c2cc(NC(=O)c3ccccc3)ccc2O1	-0.4	-6.9	nt	3.1	-1.4
COc1ccc(C(=O)COC(=O)CCCN=C2NS(=O)(=O)c3ccccc32)c(OC)c1	nt	2.1	nt	1.4	35.8*
COc1cc(C2NC(C(=O)O)Cc3c2[nH]c2ccccc32)cc(OC)c1OC (stereo unspecified)	11.5	nt	-12.0	nt	nt
COc1ccc(CN2CC3(CN(C(=O)Cc4ccccc4)C3)c3c([nH]c4cc(OC)ccc34)[C@H]2CO)cc1	nt	4.3	nt	4.5	-9.8
Cc1ccc(S(=O)(=O)N[C@H]2CC[C@H](CCNC(=O)C3CCOCC3)O[C@@H]2CO)cc1	-0.4	2.3	-2.3	-1.2	25.2*
CSc1nc2c(=S)[nH]c(=S)[nH]c2s1	nt	-2.7	nt	2.5	87.3*
COc1ccc(CN2C(=O)CCC2(C)c2nnnn2-c2c(C)cccc2C)cc1 (stereo unspecified)	nt	-4.9	nt	nt	13.0
C[C@@H]1CN([C@H](C)CO)C(=O)c2cccc(NC(=O)C3CC3)c2O[C@@H]1CN(C)C(=O)Nc1cccc2ccccc12	nt	-82.0	4.8	-0.7	3.9
Cc1ccc(S(=O)(=O)Nc2ccc3c(c2)C(=O)N([C@H](C)CO)C[C@H](C)[C@H](CN(C)C(=O)NC(C)C)OCCCC[C@H](C)O3)cc1	9.0	0.2	nt	3.3	8.0
C[C@@H]1CN([C@@H](C)CO)C(=O)Cc2cc(NS(=O)(=O)c3ccccc3)ccc2O[C@H]1CN(C)Cc1ccc(Oc2ccccc2)cc1	-24.4	15.7	22.3	13.6	-26.3
C[C@@H]1CN([C@@H](C)CO)S(=O)(=O)c2ccc(C#CC3CCCC3)cc2O[C@@H]1CN(C)C	-14.0	8.3	22.5	7.1	17.9
O=C(c1ccncc1)N1C[C@@H]2[C@H](c3ccccc31)[C@H](CO)N2C(=O)CN1CCOCC1	7.6	1.3	-4.5	2.4	18.3
CC(C)CC#Cc1ccc2c(c1)O[C@H](CN(C)C(=O)c1cccc(F)c1)[C@@H](C)CN([C@H](C)CO)S2(=O)=O	1.2	51.4	-14.1	21.6*	-1.9
COCC(=O)N1[C@@H]2c3ccc(/C=C/c4ccccc4)c(=O)n3C[C@H]1[C@H](CO)[C@H]2C(=O)N1CCOCC1	nt	9.7	19.9	-102.5	6.3
COCCN(C(=S)Nc1cccc(C)c1)C(C)c1cccs1 (stereo unspecified)	nt	3.3	nt	1.7	30.4*
C[C@H]1CN([C@@H](C)CO)C(=O)Cc2cc(NS(=O)(=O)c3ccc(F)cc3)ccc2O[C@@H]1CN(C)Cc1ccc(Cl)c(Cl)c1	-5.4	nt	68.8*	nt	nt
CCOC(=O)Cc1csc(NC(=O)Cc2ccccc2[N+](=O)[O-])n1	nt	1.0	nt	-4.4	-11.5
Oc1ccc(Cl)cc1CNCc1ccc(Cl)cc1	-1.4	-6.2	4.6	-2.3	-1.0
SMILES	PGC1a acetyl inh	S100A4 MyoIIA	C2C12 statin	SIRT5 block	DENV2 CPE
Nc1nc(-c2ccc(C(=O)O)cc2)cs1	8.4	3.0	1.6	38.3*	-3.2
COCC(=O)N(C)C[C@H]1Oc2ncc(C#CC(C)(C)O)cc2C(=O)N([C@@H](C)CO)C[C@@H]1C	-3.0	nt	3.5	nt	nt
CCOC(=O)c1ccc(-c2c(C(=O)OCC)oc3cc(O)c(CC)cc3c2=O)o1	-11.7	nt	100.4*	nt	nt
Cc1ccc(S(=O)(=O)Nc2ccc3c(c2)C(=O)N([C@@H](C)CO)C[C@@H](C)[C@H](CN(C)S(=O)(=O)c2ccc(Cl)cc2)OCCCC[C@@H](C)O3)cc1	-9.1	nt	nt	nt	83.1*
C[C@H](CO)N1C[C@H](C)[C@@H](CN(C)S(C)(=O)=O)OCCCC[C@H](C)Oc2ccc(NS(=O)(=O)c3ccc(F)cc3)cc2C1=O	12.7	-6.6	-7.9	-1.5	-11.2
Cc1cc(Oc2ccccc2)nc(-c2ccccc2O)n1	3.5	nt	104.2*	nt	nt
CCCCOc1ccc(S(=O)(=O)NNC(=O)c2cc3ccccc3o2)cc1	2.9	1.5	nt	30.6*	-5.4
COc1ccc(NC(=O)Nc2cccc3c2O[C@@H](CN(C)Cc2ccc(C(F)(F)F)cc2)[C@@H](C)CN([C@H](C)CO)C3=O)cc1	-7.2	-2.6	43.7	21.4*	10.5
O=C1CCC(C(=O)N2CCCCCC2)CN1Cc1cccc(C(F)(F)F)c1 (stereo unspecified)	-5.4	0.1	1.2	18.1*	0.1
Cc1[nH]c2ccccc2c1CC(=O)Nc1ccc(N(C)c2cccnc2)c(-c2cccc(Cl)c2)c1	nt	-1.4	nt	nt	42.5*
C[C@@H]1CCCCO[C@@H](CN(C)S(C)(=O)=O)[C@H](C)CN([C@@H](C)CO)C(=O)c2cc(NC(=O)CCC(F)(F)F)ccc2O1	6.8	5.2	-2.8	1.2	-6.8
CC(C)[C@H](NC(=O)NCCc1ccccc1)C(=O)O	0.4	nt	92.0*	nt	nt
N#Cc1ccc(C(=O)NC(=S)N2CCN(C=O)CC2)cc1	-17.4	-1.5	7.1	20.0*	-6.6
COc1ccc(C#Cc2cnc3c(c2)C(=O)N([C@@H](C)CO)C[C@@H](C)[C@@H](CN(C)CC2CCCC2)O3)cc1	-31.2	-11.5	3.4	2.3	13.7
CC(=O)N1[C@H](CO)[C@H](c2ccccc2)C12CN(C(=O)CN1CCOCC1)C2	10.0	-2.1	nt	2.0	83.1*
C[C@@H]1CCCCO[C@@H](CN(C)C(=O)Nc2ccccc2)[C@H](C)CN([C@H](C)CO)C(=O)c2cc(NS(=O)(=O)c3ccccc3)ccc2O1	-8.1	-12.5	nt	3.3	-6.9
N#CCc1ccc(NC(=O)c2cc(S(=O)(=O)N3CCOCC3)ccc2Cl)cc1	nt	-25.6	13.7	-5.1	60.1*
Cc1cccc(OCC(=O)Nc2cc(C)ccc2O)c1	-26.0	nt	113.3*	nt	nt
Cc1cc(C)cc(OCC(=O)NNC(=O)c2cc3ccccc3o2)c1	2.5	-1.4	2.7	-0.9	1.6
Cc1noc(C)c1S(=O)(=O)Nc1ccc2c(c1)C(=O)N([C@@H](C)CO)C[C@H](C)[C@@H](CN(C)Cc1ccc(Cl)c(Cl)c1)OCCCC[C@H](C)O2	11.8	-6.0	nt	5.2	22.5*
